One may read the inhibition as the change of the read-out against control, counted positive when it falls. The term IC50 denotes the concentration that inhibits the measured activity by half.

Test [1] is described as follows: Antiinflammatory activity in human neutrophils assessed as inhibition of fMLP/cytochalasin B-induced elastase release at 10 ug/ml after 5 mins. The test is classed as functional. The settings on record: Neutrophil. The method, boiled down: (§1)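 Neutrophils (6 × 10^5/mL) given MeO-Suc-Ala-Ala-Pro-Val-p-nitroanilide (100 µM) as substrate, equilibrated 2 min at 37 °C, then exposed to compound for 5 min. Stimulated with FMLP (100 nM)/CB (0.5 µg/mL). Absorbance at 405 nm followed continuously. Initial rate of elastase release expressed as percentage of the FMLP/CB-activated DMSO control. Genistein served as positive control.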

The nature of test [2]: Antiinflammatory activity in human neutrophils assessed as inhibition of fMLP/cytochalasin B-induced superoxide anion generation at 10 ug/ml after 5 mins by spectrophotometry. It is filed as functional. The settings on record: Neutrophil. The method, boiled down: (§2)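 Neutrophils isolated by dextran sedimentation and Ficoll centrifugation. Cells supplemented with ferricytochrome c (0.5 mg/mL) and Ca2+ (1 mM), equilibrated 2 min at 37 °C, then given compound for 5 min. CB (1 µg/mL) added 3 min before FMLP (100 nM) activation for 10 min. Superoxide dismutase-inhibitable ferricytochrome c reduction followed continuously at 550 nm with stirring.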

Another test has as its system HepG2. The test can be described thus: Cytotoxicity against human HepG2 cells by MTT assay. The test is classed as functional, cell-based. In a few lines: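 Human liver carcinoma HepG2 cells, viability read by MTT assay. Camptothecin served as positive control.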
(Tetrazolium assays rely on reduction of a dye to a coloured formazan, in cell work by metabolically active cells.)

The nature of test [3]: Antiinflammatory activity in human neutrophils assessed as inhibition of fMLP/cytochalasin B-induced elastase release after 5 mins. It is filed as functional, cell-based. The settings on record: Neutrophil. In a few lines: as §1
The nature of test [4]: Antiinflammatory activity in human neutrophils assessed as inhibition of fMLP/cytochalasin B-induced superoxide anion generation after 5 mins by spectrophotometry. It is filed as functional, cell-based. As to conditions: Neutrophil. The method, boiled down: as §2

In the case of `C=C1C[C@@H](OC(C)=O)/C=C(\C)CC[C@@H]2/C(=C\[C@H](O)C=C(C)C)C(=O)OC[C@@H]12`, the inhibition at 10 µg/mL in test [1] turned out to be 13%; in test [2], 9%. Besides, in the test on HepG2, the IC50 is > 40 µM.

As to `C=C1C[C@@H](O)[C@@H]2O[C@@]2(C)CC[C@@H]2C([C@@H](OC(C)=O)[C@H](C=C(C)C)OC(C)=O)=CO[C@H](OC(C)=O)[C@@H]12` [ASTEROLAURIN A], the values for the IC50 (in test [3]; in the test with HepG2) were 40 µM and 8.9 µM, respectively.

Regarding `C=C1C[C@@H](O)[C@@H](O)/C(C)=C\C[C@@H]2C([C@@H](OC(C)=O)[C@H](C=C(C)C)OC(C)=O)=CO[C@H](OC(C)=O)[C@@H]12` [ASTEROLAURIN B], the inhibition at 10 µg/mL in test [1] was 30%; in test [2] it was 31%. In addition, the IC50 in the test on HepG2 is > 40 µM.

Take `C=C1C[C@@H](O)[C@@H](O)C(=C)CC[C@@H]2C([C@@H](OC(C)=O)[C@H](C=C(C)C)OC(C)=O)=CO[C@H](OC(C)=O)[C@@H]12` [ASTEROLAURIN C]: the inhibition at 10 µg/mL in test [1] stood at 39%; in test [2], 22%. In addition, the half-maximal inhibitory concentration (IC50) with HepG2 was > 40 µM.

Take `C=C1C[C@@H](OC(C)=O)/C=C(\C)CC[C@@H]2/C(=C\C=C\C(C)(C)O)CO[C@H](O)[C@@H]12` [ASTEROLAURIN D]: the inhibition at 10 µg/mL in test [1] was 68%; in test [2] it was 56%. Besides, the IC50 in test [3] was 18.7 µM; in test [4] it was 23.6 µM; in the test with HepG2 it was > 40 µM.

Regarding `C=C1C[C@@H](OC(C)=O)/C=C(\COC(C)=O)CC[C@@H]2/C(=C\[C@H](O)C=C(C)C)C(=O)OC[C@@H]12` [ASTEROLAURIN E], the inhibition at 10 µg/mL in test [1] came out at 36%; in test [2], 24%. The 50% inhibitory concentration (IC50) in the test with HepG2 was > 40 µM.

`O=c1c(-c2ccc(O)cc2)coc2cc(O)cc(O)c12` [GENISTEIN]: the inhibition at 10 µg/mL in test [1] amounted to 52%; in test [2], 65%.
